For 74 sequences, folding enthalpy and Tm results are on record in the array DNA melting data of Ke et al. (doi:10.1101/2024.01.08.574731).

Series [1] is described as follows: folding enthalpy; higher = less favourable; fluorescence melt of hairpins on a sequencing array, two-state fit. The following applies: sodium 0.088 M. The method, boiled down:
(§1)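 Folding enthalpy and melting temperature come from bootstrapped two-state fits to Cy3 fluorescence of library hairpins carrying annealed Cy3 and quencher oligos on a sequenced MiSeq flow cell. Imaging was done in 50 mM Na-HEPES pH 8.0, 25 mM NaCl, stepping by 2.5 °C up to 60 °C, and signals were normalised to pre-quench Cy3 and to control constructs. Results of four replicates were combined by inverse variance, and fitted temperatures were raised by 9.35 °C to match UV melts.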

A short description of series [2]: melting temperature; fluorescence melt of hairpins on a sequencing array, two-state fit, raised by 9.35 °C to match UV melts. The note with it: sodium 0.088 M. The gist of the method: as §1

Take GCTTAGCGAAAGCAATGC ((.(.((....)).).)): in series [1], the folding enthalpy is -48.9 kJ/mol. Also, the Tm in series [2] is 31.9 °C.
Turning to GCCTTTACGAAAGTAGGC (((..(((....)))))), the folding enthalpy in series [1] is -120 kJ/mol. In series [2], the Tm was found to be 43.5 °C.
Taken in the same sequence, the figures for GCAATCGAAAGATTTGC ((((((....))).))) were -116 kJ/mol and 44.2 °C.
Take GGACACTCGAAAGAGTCC (((..(((....)))))): the folding enthalpy in series [1] is -66.4 kJ/mol. In series [2], the Tm turned out to be 39 °C.
Taken in the same sequence, the figures for GTGTGAGGAAACCCACAC (((((.(....).))))) were -133 kJ/mol and 48.3 °C.
For GGCGTACGAAAGTATGCC (((.(((....))).))), the folding enthalpy in series [1] was -175 kJ/mol. Besides, the Tm in series [2] was 65.5 °C.
GATCGTTTGAACGATC ((((((....)))))): the folding enthalpy in series [1] is -122 kJ/mol. Moreover, the Tm in series [2] was determined as 54.2 °C.
In the case of GCCGTGCGAAAGCAACGC ((..(((....)))..)), in series [1], the folding enthalpy was -45.5 kJ/mol. The Tm in series [2] was 54.1 °C.
Taken in the same sequence, the figures for GGTATACCGAAAGGTACC (((..(((....)))))) were -53.4 kJ/mol and 36.4 °C.
Taken in the same sequence, the figures for GACGTTCCGAAAGGAGTC (((..(((....)))))) were -71.3 kJ/mol and 36.6 °C.
Taken in the same sequence, the figures for GGTTTCGAAAGAAACACC ((((((....)))..))) were -47.2 kJ/mol and 45.7 °C.
Turning to GTCGAAACGAAAGTTGAC (((..(((....)))))), the folding enthalpy in series [1] was -77.5 kJ/mol. In series [2], the Tm is 37.2 °C.
Taken in the same sequence, the figures for GGGGAAGGAAACTTCCTC (.(((((....))))).) were -90.5 kJ/mol and 46.8 °C.
In the same order, the values of GTTATGACGAAAGTCAAC (((..(((....)))))) are -43.8 kJ/mol and 26.2 °C.
GATCTGGGTCAGATC ((((((...)))))): in series [1], the folding enthalpy was -150 kJ/mol. Moreover, the Tm in series [2] is 48.6 °C.
Take GATGGTGGAAACATCATC ((((.((....)).)))): in series [1], the folding enthalpy is -118 kJ/mol. The Tm in series [2] came to 46.1 °C.
Taken in the same sequence, the figures for GCCGCGCGAAAGCCTGGC (((..((....))..))) were -73.2 kJ/mol and 53.8 °C.
In the same order, the values of GCAATGGGAAACCGTTGC ((((.((....)).)))) are -181 kJ/mol and 55 °C.
In the same order, the values of GGCACTCGAAAGAGGCC (((.(((....)))))) are -89.8 kJ/mol and 57.8 °C.
Turning to GAGTTGCGAAAGCACTC (((.(((....)))))), the folding enthalpy in series [1] was -90.8 kJ/mol. Further, in series [2], the Tm worked out at 53.9 °C.
As to GATCGATCTGTCGATC ((((((....)))))), in series [1], the folding enthalpy was -189 kJ/mol. Moreover, the Tm in series [2] is 53.1 °C.
Taken in the same sequence, the figures for GATCGGGCGTCCGATC ((((((....)))))) were -156 kJ/mol and 58.2 °C.
Taken in the same sequence, the figures for AGCGGGAAACCGCT (((((....))))) were -79.9 kJ/mol and 67.1 °C.
With GACTAGGGAAACCTAGCC (.(((((....))))).), the folding enthalpy in series [1] is -82.3 kJ/mol. In addition, in series [2], the Tm is 38.4 °C.
Taken in the same sequence, the figures for GCCCAGACGAAAGTCGGC (((..(((....)))))) were -65.6 kJ/mol and 49.6 °C.
As to GGGTACCGAAAGGTTCCC (((.(((....))).))), in series [1], the folding enthalpy is -127 kJ/mol. The Tm in series [2] stood at 56.2 °C.
For GTTAACGGAAACGTTGAC ((.((((....)))).)), the folding enthalpy in series [1] was -113 kJ/mol. Besides, the Tm in series [2] turned out to be 46.3 °C.
Take GCGGCCGAAAGGCTCCGC ((((((....)))..))): in series [1], the folding enthalpy is -70.2 kJ/mol. In addition, the Tm in series [2] came to 53.8 °C.
As to GCTCGGCGAAAGCAAAGC (((..((....))..))), the folding enthalpy in series [1] is -68.5 kJ/mol. Also, in series [2], the Tm amounted to 37.8 °C.
Taken in the same sequence, the figures for GCTTAACGAAAGTTCAGC (((.(((....))).))) were -132 kJ/mol and 44.4 °C.
Regarding GGCACTGGAAACGGTGTC (.(((.(....).))).), in series [1], the folding enthalpy is -118 kJ/mol. In series [2], the Tm is 41.7 °C.
Taken in the same sequence, the figures for GCCTGCGAAAGCACAGGC ((((((....)))..))) were -100 kJ/mol and 55.5 °C.
Regarding GAGCACCGAAAGGTCTC (((.(((....)))))), in series [1], the folding enthalpy is -101 kJ/mol. In addition, the Tm in series [2] was determined as 47.6 °C.
In the same order, the values of GTACTTGGAAACAGGTAC ((((.((....)).)))) are -136 kJ/mol and 40.1 °C.
In the same order, the values of GGGATTGGAAACGATTCC ((.((.(....).)).)) are -87.7 kJ/mol and 36.9 °C.
Taken in the same sequence, the figures for GGGACTGGAAACGGTTCC ((.((.(....).)).)) were -79.2 kJ/mol and 42 °C.
Turning to GCGAGCGGAAACACCCGC (((.(.(....).).))), the folding enthalpy in series [1] is -57.6 kJ/mol. Also, the Tm in series [2] was 36.4 °C.
Turning to GCACTTGGAAACAAGTAC (.(((((....))))).), the folding enthalpy in series [1] is -80.8 kJ/mol. Besides, the Tm in series [2] stood at 37.9 °C.
Taken in the same sequence, the figures for GGCGCGGGAAACCACGCC ((((.((....)).)))) were -202 kJ/mol and 61 °C.
Turning to GAGGGCCCGAAAGGGCTC (((..(((....)))))), in series [1], the folding enthalpy was -34.4 kJ/mol. In addition, in series [2], the Tm amounted to 43.9 °C.
Turning to GATCTTCCTAAGATC ((((((...)))))), the folding enthalpy in series [1] is -132 kJ/mol. Also, in series [2], the Tm came to 45.7 °C.
In the same order, the values of GGCGCCGAAAGGCCTGCC ((((((....)))..))) are -69.4 kJ/mol and 50.8 °C.
GATCCGCGAACGGATC ((((((....)))))): the folding enthalpy in series [1] was -177 kJ/mol. For the same sequence, the Tm in series [2] was 58.9 °C.
Taken in the same sequence, the figures for GGTTACGGAAACGCAACC ((((.((....)).)))) were -137 kJ/mol and 46.6 °C.
Take GATGACGAAAGTCAAATC ((((((....)))..))): in series [1], the folding enthalpy is -49.4 kJ/mol. For the same sequence, the Tm in series [2] is 34.6 °C.
Taken in the same sequence, the figures for GGGCTACGAAAGTACCCC (((.(((....))).))) were -73.1 kJ/mol and 49.4 °C.
In the same order, the values of GTATGTGGAAACACATAC (((((((....))))))) are -177 kJ/mol and 56 °C.
In the same order, the values of GTTATCGAAAGATATAAC ((((((....)))..))) are -47.2 kJ/mol and 29.3 °C.
Consider GATCCGCCCCGGATC ((((((...)))))), for which the folding enthalpy in series [1] is -154 kJ/mol. The Tm in series [2] is 58.4 °C.
In the same order, the values of GAGCGCGAAAGCGGCTC ((((((....))).))) are -86.1 kJ/mol and 67.8 °C.
In the case of GGGGACGAAAGTCACCCC ((((((....)))..))), in series [1], the folding enthalpy is -53.2 kJ/mol. Besides, the Tm in series [2] was 63.3 °C.
For GATCGGATTTCCGATC ((((((....)))))), the folding enthalpy in series [1] was -153 kJ/mol. For the same sequence, the Tm in series [2] turned out to be 57.5 °C.
Taken in the same sequence, the figures for GGCACCGAAAGGTGGGCC ((((((....)))..))) were -52.4 kJ/mol and 52.6 °C.
For GCGAGCGGAAACACTCGC (((((.(....).))))), in series [1], the folding enthalpy was -202 kJ/mol. Also, the Tm in series [2] was 56.2 °C.
Taken in the same sequence, the figures for GCGGACATCCGC ((((....)))) were -94 kJ/mol and 56.5 °C.
As to GCGAAGCGAAAGCGTGGC ((.(.((....)).).)), the folding enthalpy in series [1] is -43.8 kJ/mol. Besides, in series [2], the Tm came out at 47.3 °C.
Taken in the same sequence, the figures for GGCATTCCGAAAGGAGCC (((..(((....)))))) were -97.9 kJ/mol and 43.1 °C.
In the case of GATCGGAATTCCGATC ((((((....)))))), in series [1], the folding enthalpy is -213 kJ/mol. Besides, the Tm in series [2] is 56.6 °C.
In the same order, the values of GCGGCGCGAAAGCGTGGC ((..(((....)))..)) are -86.4 kJ/mol and 62 °C.
Taken in the same sequence, the figures for GCGATCTCGAAAGAGCGC (((..(((....)))))) were -138 kJ/mol and 56.3 °C.
Take GGTCTAGCGAAAGCTACC (((..(((....)))))): the folding enthalpy in series [1] is -42.2 kJ/mol. In addition, the Tm in series [2] was 31.2 °C.
Regarding GATCCACATGTGGATC ((((((....)))))), in series [1], the folding enthalpy is -172 kJ/mol. The Tm in series [2] amounted to 62.1 °C.
With GCAGAGCGAAAGCCCCGC ((.(.((....)).).)), the folding enthalpy in series [1] is -42.1 kJ/mol. For the same sequence, the Tm in series [2] was 36.9 °C.
With GTACGCTCGAAAGAGTAC (((..(((....)))))), in series [1], the folding enthalpy is -91.2 kJ/mol. Besides, in series [2], the Tm was determined as 34.1 °C.
In the same order, the values of GAACACCGAAAGGTTTTC (((.(((....))).))) are -105 kJ/mol and 38 °C.
Turning to AGAACCCGAAAGGCTTCT ((((.((....)).)))), in series [1], the folding enthalpy was -74.2 kJ/mol. Also, the Tm in series [2] was determined as 33.6 °C.
Taken in the same sequence, the figures for GGCAGGGCGAAAGCCGCC (((..(((....)))))) were -76.9 kJ/mol and 63.3 °C.
GATTAGCGAAAGCTATC (((.(((....)))))): in series [1], the folding enthalpy was -52.3 kJ/mol. Also, the Tm in series [2] was found to be 34.7 °C.
As to GCGTGGCGAAAGCGATGC ((.(.((....)).).)), the folding enthalpy in series [1] was -106 kJ/mol. Also, the Tm in series [2] was 55.7 °C.
For the sequence GGGCGACGAAAGTCCCC (((.(((....)))))), in series [1], the folding enthalpy was -115 kJ/mol. For the same sequence, the Tm in series [2] was found to be 55.4 °C.
In the same order, the values of GAATCCCCGAAAGGGTTC (((..(((....)))))) are -60.3 kJ/mol and 31 °C.
GGTCACGCGAAAGCGACC (((..(((....)))))): the folding enthalpy in series [1] is -59.3 kJ/mol. In addition, the Tm in series [2] was determined as 47.4 °C.
For the sequence CGCGGAAAGATCCGCG ((((((....)))))), the folding enthalpy in series [1] was -141 kJ/mol. Besides, in series [2], the Tm amounted to 64.2 °C.
Taken in the same sequence, the figures for GATCCCTCGGGGATC ((((((...)))))) were -144 kJ/mol and 62.9 °C.
